EBNA-1 inhibitor: EBNA-1 DNA-binding inhibitors, primary screen, biochemical, fluorescence polarization; 0.34% of 300,000 active; inhibition, % at 14.8 µM; in the data active = inhibition above about 28%
PP1 inh: PP1-alpha phosphatase inhibitors, primary screen, counter-screen for PP5 inhibitor project, biochemical, fluorescence, OMFP substrate, single point; purified PP1alpha; inhibition, % at 6.7 µM; 0.9% of 320,000 active; AID 2235, 2010;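 active = inhibition above the mean inhibition of all tested compounds plus 3 SD, computed separately for each screening campaign, cut at about 15% in these data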
HCV NS3 hel inh: inhibitors of HCV NS3 helicase, primary screen, biochemical, Cy5 molecular beacon fluorescence. NS3 helicase DNA unwinding. inhibition, % at 10.9 µM. 0.56% of 290,000 active;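 active = inhibition above the mean of all tested compounds plus 3 SD, set per campaign, cut at about 35% in these data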;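 note: 0% = DMSO wells and 100% = thioflavine S control wells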
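Assay system: hepatitis C virus NS3 helicase domain fragment enzyme. Also added: annealed dual-labelled DNA beacon duplex, ATP-started. Timing: 1 h reaction at 25 °C, ATP-initiated. Technique: Cy5 fluorescence at 0 and 60 min, beacon hairpin quenching. Evaluation: % inhibition of unwinding. Replication: one well per compound.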
core dimer inh: inhibitors of HCV core protein dimerization, primary screen, biochemical, TR-FRET, high-throughput; TR-FRET GST/Flag-core106 dimerization, 1536-well; inhibition, % at 5 µM; AID 1899, 2009; 0.33% of 300,000 active;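 active = inhibition above the mean of all tested compounds plus 3 SD, set per screening campaign, cut at about 45% in these data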
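assay system = GST-tagged and Flag-tagged HCV core protein residues 1-106 | controls = unlabelled core106 and no-GST-core106 wells | incubation = compound-protein-antibody incubation 4 h at 22.5 °C | probe or stimulus = Eu donor and XL665 acceptor anti-tag antibodies | read-out = % inhibition based on acceptor/donor emission ratio | signal = TR-FRET 671 and 617 nm emission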
ZTA counter: ZTA (EBV) inhibition in EBNA-1 counter-screen; inhibition, % at 11 µM; AID 2234; ZTA-DNA binding, fluorescence polarization; 0.15% of 320,000 active; in the data active = inhibition above about 33%
Target sequence (P03206 whole entry, looked up): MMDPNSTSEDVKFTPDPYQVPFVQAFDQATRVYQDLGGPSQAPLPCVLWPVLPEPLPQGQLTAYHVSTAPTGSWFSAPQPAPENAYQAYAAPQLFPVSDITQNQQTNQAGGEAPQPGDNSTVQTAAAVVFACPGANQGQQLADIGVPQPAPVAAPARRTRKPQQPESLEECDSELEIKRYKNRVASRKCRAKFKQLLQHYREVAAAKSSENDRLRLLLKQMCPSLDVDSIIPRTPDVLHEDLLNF
An asterisk follows results filed as active; / = not tested or not shown; + = active, no number. Sampled rows, rich in hits. Any-hit rate of the full collection: about 1.9%.

SMILES | EBNA-1 inhibitor | PP1 inh | HCV NS3 hel inh | core dimer inh | ZTA counter
NC(=O)CC(NC(=O)c1ccccc1)c1ccc(N2CCN(c3ccccc3)CC2)c([N+](=O)[O-])c1 (stereo not given) | 5 | 3 | -13 | 12 | 1
NC(=O)CC[C@H](NC(=O)c1ccc(F)cc1)C(=O)OCC(=O)NCc1ccc(F)cc1 | 16 | -3 | 6 | 4 | 6
O=C(O)c1ccc(N/N=C/c2ccc(-c3cccc(Cl)c3)o2)cc1 | 5 | 5 | -8 | -2 | -4
O=C(O)c1ccc2c(=O)n(Cc3ccccc3)c(SCc3ccc([N+](=O)[O-])cc3)nc2c1 | 11 | 18* | -6 | 25 | 19
CCCCN(C)CCNC(=O)CCn1nc(-c2ccc(Cl)cc2)ccc1=O | 0 | -3 | 0 | 1 | 3
CC1(C)Cc2c(C#N)c(NCc3ccco3)nc(-c3ccco3)c2CO1 | -1 | 3 | 20 | 52* | -1
N#Cc1c(NC(=O)CSc2ncnc3sccc23)oc(-c2ccco2)c1-c1ccco1 | -5 | 6 | 26 | 50* | 15
O=C(Cc1cccs1)Nc1nnc(CCc2ccccc2)s1 | -19 | 1 | 18 | 12 | 7
O=C(NCc1cccs1)c1nc2c(nnn2Cc2ccccc2Cl)c(=O)[nH]1 | 12 | 21* | 20 | 16 | 4
CSc1nc(N)nc(SCC(=O)c2ccc(C)cc2)c1C#N | -1 | -1 | 4 | 48* | 5
Cc1c2ccccc2cc[n+]1CCCS(=O)(=O)[O-] | 6 | -6 | 2 | 2 | -6
CC(=O)c1c(C)oc2ccc(NS(=O)(=O)c3ccc(C)cc3)cc12 | -3 | -4 | 8 | -10 | -4
CCCNC(=S)Nc1ccc(Cl)cc1Cl | -2 | -2 | -2 | -2 | -13
Cc1cc(C2C(C#N)=C(N)SC(N)=C2C#N)c(C)s1 | -4 | -2 | 20 | 51* | -3
COc1ccc(C(C)(C)C)cc1NC(=O)CCCN1C(=O)NC(C)(C)C1=O | / | -4 | / | / | -11
Cc1ccc(C(=O)C2=C(O)C(=O)N(Cc3cccnc3)C2c2ccc(Cl)cc2)o1 (stereo not given) | 3 | 16* | 24 | 9 | 12
CCC(Oc1ccccc1)C(=O)OCC(=O)Nc1sccc1C(N)=O (stereo not given) | / | -3 | / | / | 0
CCOc1ccc(NC(=O)Nc2nnc(CC(=O)NCc3ccccc3)s2)cc1 | 6 | 9 | 1 | 14 | 4
Cc1ccc(-c2csc(NC(=O)c3ccc(S(=O)(=O)N4CCc5ccccc54)cc3)n2)cc1 | -6 | 2 | 17 | 67* | 1
O=C1CC(=C(c2ccccc2)c2ccccc2)C(=O)N1CCCN1CCN(c2cccc(Cl)c2)CC1 | -2 | 17* | -19 | 11 | -3
Cc1cc(C)c(C)c(S(=O)(=O)N2CCC(C(=O)NCCCN3CCOCC3)CC2)c1C | / | -1 | / | / | -5
N#CCCN(C(=O)COC(=O)Cc1c[nH]c2ccccc12)c1ccccc1 | -4 | -1 | / | 0 | -2
Cc1[nH][nH]c(=O)c1C(c1c(C)[nH][nH]c1=O)c1cn(Cc2cccc3ccccc23)c2ccccc12 | -4 | 16* | 3 | 38 | 13
COc1ccc(Cc2nc3ccc(C(=O)N(C)CCCN4CCOCC4)cc3o2)cc1 | 1 | -3 | -13 | -3 | 5
Cc1ccc(C)c(NC(=O)CN(C)C(=O)C2COc3ccccc3O2)c1 (stereo not given) | / | -1 | / | / | 10
SMILES | EBNA-1 inhibitor | PP1 inh | HCV NS3 hel inh | core dimer inh | ZTA counter
O=C(COc1ccccc1)N1CCN(c2ccccc2)CC1 | -6 | -4 | -2 | 0 | 1
CCc1nnc(NC(=O)Cc2ccc(OC)c(OC)c2)s1 | 1 | -5 | 3 | -3 | 11
Cc1c(C=O)c(=O)n(-c2ccccc2)n1C | + | -5 | -34 | -2 | +
COc1ccc(NC(=O)Cn2cc(S(=O)(=O)Cc3ccccc3)c3ccccc32)c(OC)c1 | -1 | 6 | -1 | 52* | 2
CC1(C)CC(=O)c2c(nc(SCC(=O)Nc3nsc(-c4ccccc4)n3)c(C#N)c2-c2ccccc2)C1 | 7 | 16* | -2 | 26 | 13
O=C(COc1ccc(Br)cc1Cl)NNC(=O)c1ccccc1 | / | 1 | / | / | 8
COc1ccccc1C1C(C(=O)c2cc3ccccc3o2)=C(O)C(=O)N1c1cc(C)on1 (stereo not given) | 1 | 20* | 32 | -4 | 10
